Screening data: PubChem BioAssay, several laboratories
An excerpt weighted towards active compounds, which were near 1.8% of everything screened.
Apaf-1 inh = inhibitors of human Apaf-1 apoptosome, primary screen, biochemical, DEVD-Rh110 fluorescence, uHTS | reconstituted apoptosome caspase-3 activity | inhibition, % at 20 µM | 330,000 compounds, 0.71% hits | AID 489030, 2010; active = inhibition of at least 40% at 20 µM
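Material: reconstituted apoptosome with Apaf-1, cytochrome c, caspase-9, procaspase-3, dATP; medium: pH 7.5 Hepes buffer with CHAPS, BSA, DTT; also added: cytochrome c and DEVD-Rh110 substrate; timing: 30 min plus 50 min, RT; signal: Rh110 fluorescence intensity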
proCasp7 act = procaspase-7 activators, primary screen, counter-screen for procaspase-3 activator project, biochemical, absorbance, HTS, human; 330,000 compounds, 0.093% hits; Caspase-7 (Homo sapiens), P55210; AID 463210, 2010; recombinant procaspase-7, Ac-DEVD-pNA absorbance 405 nm; D23A/D198A/D206A triple mutant, cannot self-cleave; scale: DMSO 0, 5 µM enzyme 100; activation, % at 8.5 µM;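 active = percent activation above the screen-wide mean plus 3 SD, cut at about 25% in these data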
Target sequence (P55210 whole entry D23A/D198A/D206A): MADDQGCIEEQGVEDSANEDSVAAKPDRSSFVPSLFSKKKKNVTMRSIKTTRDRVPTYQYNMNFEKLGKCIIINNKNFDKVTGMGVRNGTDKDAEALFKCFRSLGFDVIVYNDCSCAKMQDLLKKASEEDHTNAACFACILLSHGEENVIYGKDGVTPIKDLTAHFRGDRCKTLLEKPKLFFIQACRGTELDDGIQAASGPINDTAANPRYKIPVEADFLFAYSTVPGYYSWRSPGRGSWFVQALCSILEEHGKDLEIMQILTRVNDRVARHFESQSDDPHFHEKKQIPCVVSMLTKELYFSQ
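buffer or medium = Zinc-free HEPES/NaCl buffer, pH 7.4 | material = Procaspase-7 triple mutant (PC-7 D3A) | input = 2 µM procaspase-7 mutant as dispensed | signal = Epi-absorbance of released pNA at 405 nm, two timepoints | timing = 1 h preincubation, 2 h reaction | replicates = singlicate compound testing | evaluation = % activation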
ZTA counter = ZTA (EBV) inhibition in EBNA-1 counter-screen | inhibition, % at 11 µM | P03206 | AID 2234 | ZTA-DNA binding, fluorescence polarization | 320,000 compounds, 0.15% hits; in the data active = inhibition above about 33%
EBNA-1 inhibitor = EBNA-1 DNA-binding inhibitors, primary screen, biochemical, fluorescence polarization. inhibition, % at 14.8 µM. 300,000 compounds, 0.34% hits; in the data active = inhibition above about 28%
GSTO1 counter = inhibitors of recombinant GSTO1, primary screen, counter-screen for RBBP9 inhibitor project, biochemical, fluorescence polarization. activity-based probe fluorescence polarization. 300,000 compounds, 1.1% hits. inhibition, % at 5.96 µM;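 active = inhibition above the campaign mean inhibition plus 3 SD, cut at about 35% in these data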
proCasp3 act = activators of human procaspase-3 D3A mutant, primary screen, biochemical, absorbance, PC-3 D3A mutant, single concentration; Caspase-3 (Homo sapiens), P42574; 330,000 compounds, 0.11% hits; activation, % at 8.5 µM; recombinant procaspase-3 D3A, Ac-DEVD-pNA absorbance 405 nm; AID 463141, 2010;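 active = activation above the mean of all tested compounds plus 3 SD, cut at about 21% in these data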
Target sequence (P42574 whole entry D9A/D28A/D175A): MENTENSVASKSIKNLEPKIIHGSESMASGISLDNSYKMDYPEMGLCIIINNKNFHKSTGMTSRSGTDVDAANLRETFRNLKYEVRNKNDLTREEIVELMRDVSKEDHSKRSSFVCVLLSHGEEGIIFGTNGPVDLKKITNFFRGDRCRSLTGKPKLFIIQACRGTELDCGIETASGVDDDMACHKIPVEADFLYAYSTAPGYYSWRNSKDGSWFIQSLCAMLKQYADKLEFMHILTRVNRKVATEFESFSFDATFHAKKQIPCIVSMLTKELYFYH
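material = Procaspase-3 D3A mutant | probe or stimulus = Ac-DEVD-pNA | compound = single dose, 8.5 µM nominal compound, 0.8% DMSO | timing = 1 h preincubation, 2 h reaction | measured by = 405 nm absorbance of p-nitroaniline, reads at 0 and 120 min | benchmarks = DMSO-only low control, 5 µM PC-3 D3A high control | repeats = singlicate, each compound tested once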
Hits are given with their value; . = inactive; / = no result given.

SMILES	Apaf-1 inh	proCasp7 act	ZTA counter	EBNA-1 inhibitor	GSTO1 counter	proCasp3 act
Cc1nnc(-c2ccccc2)c(=O)n1/N=C/c1c(O)ccc2ccccc12	.	.	.	.	39	.
O=C(O)C1=NN(c2ccccc2)C(=O)CC1	.	.	.	.	.	.
CC1CCCCC12NC(=O)N(CC(=O)NCCc1ccc(F)cc1)C2=O (configuration not stated)	.	.	.	/	/	.
O=c1cc(-c2c(O)c3ccccc3n(Cc3ccccc3)c2=O)[nH][nH]1	.	.	.	.	35.9	.
O=C(Nn1cnnc1)c1ccc(Cl)cc1[N+](=O)[O-]	.	.	.	.	.	.
CC(C)c1onc(C(=O)NCc2ccc(F)cc2)c1[N+](=O)[O-]	.	.	.	.	37	.
CSCCC(=O)N1CCC(n2nccc2NC(=O)CCc2ccccc2)CC1	.	/	/	/	/	/
Cc1cccnc1Oc1ncccc1N	.	.	.	.	.	.
CCN(CC)S(=O)(=O)c1cccc(NC(=O)COC(=O)/C=C/c2ccco2)c1	.	.	.	.	.	.
Cn1cc(C(=O)N/N=C/c2c(O)ccc3ccccc23)ccc1=O	.	.	.	.	38.7	.
CC(=O)c1ccc(NC(=O)c2noc(C(C)C)c2[N+](=O)[O-])cc1	.	.	.	.	.	.
Cc1ccc(O)c(NC(=O)c2noc(C(C)C)c2[N+](=O)[O-])c1	.	.	.	.	35	.
COc1ccc(-c2noc(N3CCC(C(=O)Nc4cccc(OC)c4)CC3)n2)cc1	.	.	.	.	.	.
CCOc1ccc(/C=C2\SC(=S)N(CCCC(=O)NCCCN3CCOCC3)C2=O)cc1	42	.	.	.	.	.
COc1ccc(/C=C/C(=O)NC(=S)Nc2ccc(S(=O)(=O)N=C(N)N)cc2)cc1OC	.	.	40	58	.	.
CN(CCCNC(=O)CCC(=O)N1CCOc2ccccc21)Cc1ccccc1	.	.	.	.	.	.
COC1(NC(=O)c2ccccc2)C(C)=CC(=O)C=C1C	.	.	.	.	.	.
O=C(Nc1ccccc1)Oc1ccc[nH]c1=O	61	.	.	.	.	.
CCOC(=O)c1c(C)[nH]c(C(=O)N2CCc3cc(OC)c(OC)cc3C2)c1C	.	.	.	.	.	.
CC(=O)Oc1ccc(C(=O)OCC(=O)c2c(N)n(C)c(=O)n(C)c2=O)cc1OC(C)=O	.	.	.	.	35	.
CCOc1cc(CNc2ccc(S(N)(=O)=O)cc2)cc(Cl)c1OC	.	.	.	.	.	.
Cc1ccc(O)c(Sc2cc(C)ccc2O)c1	.	.	.	.	.	.
CC(=O)c1cccc(NC(=O)C(C)OC(=O)c2ccc(-n3cnnn3)cc2)c1 (configuration not stated)	.	/	/	/	/	/
CCCOc1ccc(C(=O)Nc2ccccc2[N+](=O)[O-])cc1	.	.	.	.	.	.
O=C(Nc1cccc(Oc2c(F)c(F)c(F)c(F)c2F)c1)N1C[C@@H]2C[C@@H](C1)c1cccc(=O)n1C2	.	.	.	.	.	.
SMILES	Apaf-1 inh	proCasp7 act	ZTA counter	EBNA-1 inhibitor	GSTO1 counter	proCasp3 act
Cc1cc(=O)[nH]c(SCC(=O)Nc2c(C)n(C)n(-c3ccccc3)c2=O)n1	.	.	.	/	/	.
C/C(CCN1CCc2nc(-c3ccccc3)c(-c3ccccc3)cc2C1)=N\OC[C@@H](C)[C@H](OCc1ccccc1)C(C)C	46.7	.	.	.	.	.
COc1ccc(OC)c(C2CC(=O)N3CN(c4cccc(Cl)c4)CSC3=C2C#N)c1 (configuration not stated)	80.5	.	.	.	.	.
O=C(COc1ccc(Cl)cc1)NCc1ccccc1	.	.	.	.	.	.
CCOC(=O)N1CCN(C2=C(NS(=O)(=O)c3ccc(C)cc3)C(=O)c3ccccc3C2=O)CC1	86	.	.	.	.	.
COc1ccc(S(=O)(=O)N2CCCCCC2)cc1C(=O)N(C)CCOc1ccccc1	54.8	.	.	.	.	.
C[C@H]1COC(=O)CC/C=C\C[C@H](CC(=O)N(CCO)Cc2ccccc2)C(=O)N1	.	.	/	/	/	.
NC1=NC[C@@H](Cc2ccc(O)cc2)N1CCc1cccc(F)c1	.	.	.	.	.	.
COc1ccc(NC(=O)Nc2cccc3c2O[C@@H](CN(C)S(=O)(=O)c2cn(C)cn2)[C@@H](C)CN([C@H](C)CO)C3=O)cc1	.	.	/	/	/	.
O=C(O)/C=C/C(=O)Nc1ccc2c(c1)C(=O)c1ccccc1C2=O	.	.	.	.	37.4	.
COCCOC(=O)c1c(NC(=O)CNCc2ccco2)sc(C(N)=O)c1C	.	.	.	.	.	.
COc1ccc(C[C@H]2CN3C(=NC[C@@H]3Cc3ccccc3)N2CCNC(=O)CCC2CCCCC2)cc1	52	.	.	.	.	.
Cc1ccc(-c2nn3c(C)nnc3c3ccccc23)cc1S(=O)(=O)NCCO	.	.	.	.	.	.
Cc1ccc(Sc2ccc(NC(=O)CCl)cc2)cc1C	.	.	.	.	78	.
O=C(Nc1cccc(S(=O)(=O)NC2=NCCC2)c1)c1cc(=O)[nH]c2ccccc12	.	.	.	/	/	.
Cc1ccc(Cn2ccsc2=NC(=O)CCl)cc1	.	.	.	.	84	.
CC(=O)c1ccc(NC(=O)COC(=O)c2c3c(nc4ccccc24)/C(=C\c2cccs2)CCC3)cc1	.	.	.	43.5	.	.
COc1cccc(-n2cc(C(=O)NCCCOC(C)C)c3ccccc3c2=O)c1	.	.	.	.	.	.
CC(=O)Nc1cc(NC(C)=O)cc(C(=O)NCC2(N3CCOCC3)CCCCC2)c1	.	/	/	/	/	/
O=C1NC(=S)S/C1=C\c1ccc(SCc2ccco2)o1	/	.	92	.	.	.
CC(C)c1onc(C(=O)N(C)Cc2ccccc2)c1[N+](=O)[O-]	.	.	39	.	.	.
